The values below come from article PMC10262780 (Nature structural & molecular biology, 2022).

Square brackets hold non-standard residues; d marks the D form. Ends that are not written are not given here. * marks the point of attachment. FITC = O=C1OC2(c3ccc(O)cc3Oc3cc(O)ccc32)c2ccc(NC(=S)*)cc21; pS = N[C@@H](COP(=O)(O)O)C(=O)O

In experiment [1] the target is T1, Rb (human Retinoblastoma protein AB domain) (Homo sapiens, UniProt P06400, DEL582-642).
T1 sequence (P06400 with tags, fused parts or gaps DEL582-642): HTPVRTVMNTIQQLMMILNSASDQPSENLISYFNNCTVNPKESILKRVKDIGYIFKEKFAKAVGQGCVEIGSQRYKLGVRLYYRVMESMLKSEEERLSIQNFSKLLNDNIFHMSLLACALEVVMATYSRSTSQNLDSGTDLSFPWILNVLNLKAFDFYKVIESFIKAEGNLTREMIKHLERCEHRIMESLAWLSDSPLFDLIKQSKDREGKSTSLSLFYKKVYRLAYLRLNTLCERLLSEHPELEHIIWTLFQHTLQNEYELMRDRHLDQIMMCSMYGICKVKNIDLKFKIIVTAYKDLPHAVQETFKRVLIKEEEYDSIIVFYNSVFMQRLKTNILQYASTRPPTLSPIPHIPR
Nature of the experiment: Isothermal titration calorimetry. Particulars: ITC. It counts as binding. In short, it runs like this: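 Human Rb AB domain (residues 372–787, loop 582–642 deleted), expressed in E. coli, in the cell at 5–30 µM. Peptide/protein titrant in the syringe at 50–300 µM. Cell and syringe samples co-dialysed 48 h at 4 °C in 20 mM sodium phosphate pH 7.0, 200 mM NaCl, 5 mM 2-mercaptoethanol, then degassed. Run at 20.0 °C unless stated, also 10–30 °C. 28 × 10-µl or 13 × 3-µl injections; enthalpy per mole of injectant fitted to a single-site model.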

The target in experiment [2] is human Retinoblastoma protein AB domain with a stabilizing loop deletion (372-787Δ582-642) (human) (UniProt P06400). Nature of the experiment: fluorescence polarisation.
Experiment [3] concerns the target T2, human Retinoblastoma protein AB domain with a stabilizing loop deletion (372-787Δ582-642) (human, UniProt P06400 372-787, Δ582–642).
T2 sequence (looked up): T1 sequence (P06400 with tags, fused parts or gaps DEL582-642)
Nature of the experiment: fluorescence polarisation. A general note: Fluorescence polarisation rises when a labelled molecule tumbles more slowly, as on binding a larger partner.

The target of the next experiment is DNA. The note with it: Oct-1 binding to DNA; cited from earlier work.
In experiment [4] the target is T2, human Retinoblastoma protein AB domain …. The experiment in a line: fluorescence polarisation + ITC.
Experiment [5] has the same target. The experiment in a line: fluorescence polarisation. The source holds these as a separate data set.
Experiment [6] deals with T3, Rb (human Retinoblastoma protein AB domain, 372–787Δ582–642) (Homo sapiens, UniProt P06400, DEL582-642).
T3 sequence (P06400 with tags, fused parts or gaps DEL582-642): T1 sequence (P06400 with tags, fused parts or gaps DEL582-642)
The experiment in a line: Fluorescence polarization direct titration of FITC-labelled constructs with Rb. Format: binding.

The target in experiment [7] is T1, Rb (human Retinoblastoma protein AB domain). Nature of the experiment: E2F competition. Format: binding. The note with it: MBP fusion protein, competition experiment.
The target in experiment [8] is T2, human Retinoblastoma protein AB domain …. The experiment in a line: ITC. (In general: ITC needs no label: the signal is the heat of the interaction.)
Setting [9] is: from direct titration KD values.

As to 116-VPEVIDLTCHEAGFPP-131 [E1ALxCxE], the “thermodynamic origin of binding to Rb” value in experiment [1] (20 mM Sodium Phosphate pH 7.0, 200 mM NaCl, 5mM 2-mercapto ethanol, 20 °C) is “enthalpically driven”. Turning to “Hum-2–2x: tandem repeat of the Hum-2 (HAdV40) linker between the HAdV5 E1AE2F and E1A_(LxCxE) motifs, MBP fusion”, the KD/KD,E1AWT in experiment [2] is 1.1.

B1: FITC-labelled E1AΔL (domain or fragment)
chain: SHFEPPTLHELYDLDVTAPEDPNEEAVSQIFPDSVMLAVQEGIDLLTFPPAPGSPEPPHLSRQPEQPEQRALGPVSMPNLVPEVIDAAAAAGFPPSDDEDEEGEEFVLDY
modifications: FITC (fluorescein 5-isothiocyanate) on the N-terminus
As to B1, the binding result in experiment [3] is “binds”.

B2: E1AΔL: E1AWT variant with LxCxE motif mutated to poly-alanine (122-LTCHE-126Δ122-AAAA-125) (protein)
chain: B1 chain
modifications: left off: MBP, end not stated, cleaved
B2: the “heat behaviour of binding to Rb (exothermic/endothermic)” value in experiment [1] (Rb in cell, peptide/protein as titrant) was “endothermic”.

B3: Oct-1: POU domain activator Oct-1 binding to DNA (protein, UniProt P14859 1-743, looked up)
POU domain, class 2, …: MNNPSETSKPSMESGDGNTGTQTNGLDFQKQPVPVGGAISTAQAQAFLGHLHQVQLAGTSLQAAAQSLNVQSKSNEESGDSQQPSQPSQQPSVQAAIPQTQLMLAGGQITGLTLTPAQQQLLLQQAQAQAQLLAAAVQQHSASQQHSAAGATISASAATPMTQIPLSQPIQIAQDLQQLQQLQQQNLNLQQFVLVHPTTNLQPAQFIISQTPQGQQGLLQAQNLLTQLPQQSQANLLQSQPSITLTSQPATPTRTIAATPIQTLPQSQSTPKRIDTPSLEEPSDLEELEQFAKTFKQRRIKLGFTQGDVGLAMGKLYGNDFSQTTISRFEALNLSFKNMCKLKPLLEKWLNDAENLSSDSSLSSPSALNSPGIEGLSRRRKKRTSIETNIRVALEKSFLENQKPTSEEITMIADQLNMEKEVIRVWFCNRRQKEKRINPPSSGGTSSSPIKAIFPSPTSLVATTPSLVTSSAATTLTVSPVLPLTSAAVTNLSVTGTSDTTSNNTATVISTAPPASSAVTSPSLSPSPSASASTSEASSASETSTTQTTSTPLSSPLGTSQVMVTASGLQTAAAAALQGAAQLPANASLAAMAAAAGLNPSLMAPSQFAAGGALLSLNPGTLSGALSPALMSNSTLATIQALASGGSLPITSLDATGNLVFANAGGAPNIVTAPLFLNPQNLSLLTSNPVSLVSAAAASAGNSAPVASLHATSTSAESIQNSLFTVASASGAASTTTTASKAQ
A word on the Kd: it is the constant that tells how readily two partners part at equilibrium. For B3, at DNA, the Kd was 71 pM and the “affinity enhancement by tethering” value is reported as 2100 fold.

B4: FITC-labelled E1AΔE (domain or fragment)
chain: SHFEPPTAAAADLDVTAPEDPNEEAVSQIFPDSVMLAVQEGIDLLTFPPAPGSPEPPHLSRQPEQPEQRALGPVSMPNLVPEVIDLTCHEAGFPPSDDEDEEGEEFVLDY
modifications: FITC (fluorescein 5-isothiocyanate) on the N-terminus
Consider B4, for which, in experiment [3], the binding result is “binds”. Consider VPEVIDLTCHEAGFPP[pS]DDEDEEG [E1A_(LxCxE-ACP) peptide (HAdV5 E1A 116-139, phosphorylated at Ser132)], for which the “fold increase in binding affinity over E1A_(LxCxE)” value in experiment [4] stood at 5 fold.

B5: MBP-E1AWT (uncleaved MBP fusion of HAdV5 E1A 36-146) (domain or fragment)
chain: SHFEPPTLHELYDLDVTAPEDPNEEAVSQIFPDSVMLAVQEGIDLLTFPPAPGSPEPPHLSRQPEQPEQRALGPVSMPNLVPEVIDLTCHEAGFPPSDDEDEEGEEFVLDY
Turning to B5, binding in [5] was characterised by a dissociation constant (Kd) of 75 ± 17 pM.

B6: E1AWT: adenovirus serotype 5 (HAdV5) Early 1A protein fragment (36–146), minimal Rb binding region (protein)
chain: B5 chain
modifications: left off: MBP, end not stated, cleaved
Consider B6, for which the “Ceff obtained from the affinities of the construct and the isolated motifs” value in experiment [6] (Ceff=(KD,E2F*KD,LxCxE)/KD) is 0.52 ± 0.09 mM. Moreover, the “total ΔGBINDING” value in [6] (binding to Rb) was -14.24 kcal/mol. For the same molecule, in experiment [6] (setting [9]), the “affinity enhancement compared to E2F2” value turned out to be 40 fold and the “affinity enhancement compared to the individual E1A SLiMs” value worked out at 4000 fold.

B7: MBP-E1AWT: uncleaved MBP fusion protein of E1AWT (protein)
chain: B5 chain
modifications: left off: MBP, end not stated, kept
Take B7: the “binding affinity compared with cleaved E1AWT” value in experiment [7] is reported as “same binding affinity as cleaved E1AWT”.

Consider SPSLDQDDYLWGLEAGEGISDLFD [Human E2F2 peptide (404-427)], for which the binding result in experiment [8] was “binds”. Turning to {FITC}-VPEVIDLTCHEAGFPP [FITC-labelled E1A_(LxCxE) peptide (HAdV5 E1A 116-131)], in experiment [3], the binding result is listed as “binds”.
